Experimental data reported in ChEMBL document CHEMBL1123298, “Novel 1,3-bis(aryloxy)propanes as leukotriene D4 antagonists” (1986).

Test system: Cavia porcellus
Assay: In vivo antagonistic activity against leukotriene D4 (LTD4) in guinea pig lung
Type: functional
Conditions: read-out: ID50 (the source's name)
Procedure, shortened: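 Drug in propylene glycol given iv 10 min before LTD4 400 ng/kg iv; controls received solvent. Lung overflow volume read at 5 min; ID50 by inverse prediction, common-slope parallel line assay, 3-fold doses, 2–6 animals/dose.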

Row | Compound | ED50
1 | CCCc1c(NC(=O)C(=O)OCC)cccc1OCC(O)COc1ccc(C(C)=O)c(O)c1CCC (stereo not given) | 2.6 mg/kg
2 | CCCc1c(OCC(O)COc2cccc(NC(=O)C(=O)OCC(C)(C)C)c2C#N)ccc(C(C)=O)c1O (stereo not given) | 0.461 mg/kg
3 | CCCc1c(OCCCOc2cccc(NC(=O)C(=O)OCC)c2)ccc(C(C)=O)c1O | 1.09 mg/kg
4 | CCCc1c(OCC(O)COc2cccc(NC(=O)CC(=O)OCC)c2C#N)ccc(C(C)=O)c1O (stereo not given) | 0.64 mg/kg
5 | CCCc1c(OCCCOc2cccc(NC(=O)C(=O)OCC)c2C#N)ccc(C(C)=O)c1O | 0.342 mg/kg
6 | CCCc1c(OCCCOc2cccc(NC(=O)CCC(=O)OCC)c2C#N)ccc(C(C)=O)c1O | 1.77 mg/kg
7 | CCCc1c(OCC(O)COc2cccc(NC(=O)C(=O)OCC)c2C#N)ccc(C(C)=O)c1O (stereo not given) | 0.113 mg/kg
8 | CCCc1c(OCC(O)COc2cccc(NC(=O)C(=O)O)c2C#N)ccc(C(C)=O)c1O (stereo not given) | 1.8 mg/kg
9 | CCCc1c(OCCCOc2cccc(NC(=O)CCC(=O)OCC)c2)ccc(C(C)=O)c1O | 1.28 mg/kg
10 | CCCc1c(OCC(O)COc2ccc3c(=O)cc(C(=O)[O-])oc3c2CCC)ccc(C(C)=O)c1O.[Na+] (stereo not given) [FPL-55712 SODIUM SALT] | 0.153 mg/kg
